This is an account of results in ChEMBL document CHEMBL3351291, “Lajollamycins, nitro group-bearing spiro-β-lactone-γ-lactams obtained from a marine-derived Streptomyces sp” (J Nat Prod, 2014).

Calls of active or inactive are those of the source. The calls are words filed in the database; no cut-off is given here.

Assay [1] concerns Kocuria rhizophila. Description: Antibacterial activity against Kocuria rhizophila NBRC 12708. Type of assay: functional.
Assay [2] concerns Staphylococcus aureus. Description: Antibacterial activity against Staphylococcus aureus ATCC 6538p. It counts as functional.
The subject of assay [3] is K562. The experiment in a line: Cytotoxicity against human K562 cells. Type of assay: functional, cell-based.
Assay [4] deals with Salmonella enterica. The experiment in a line: Antibacterial activity against Salmonella enterica ATCC 14028. It counts as functional.
Assay [5] in a line: Cytotoxicity against human HCT116 cells. It counts as functional, cell-based. To be noted: HCT-116.
Assay [6] relates to Aspergillus fumigatus. Description: Antifungal activity against Aspergillus fumigatus. Type of assay: functional, organism-based.
The test system of assay [7] is Bacillus subtilis. The experiment in a line: Antibacterial activity against Bacillus subtilis ATCC 6633. Type of assay: functional.
Assay [8] deals with Escherichia coli. The experiment in a line: Antibacterial activity against Escherichia coli ATCC 35270. Type of assay: functional.
A short description of assay [9]: Cytotoxicity against human SNU638 cells. It counts as functional, cell-based. The settings on record: SNU-638.
Assay [10] deals with Proteus hauseri. Description: Antibacterial activity against Proteus hauseri NBRC 3851. Type of assay: functional.
For assay [11], the system named is Candida albicans. Description: Antifungal activity against Candida albicans. It counts as functional, organism-based.
Assay [12] in a line: Inhibition of Candida albicans isocitrate lyase using isocitrate substrate. A digest of the protocol: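 Recombinant ICL at 2.5 μg/mL in 20 mM sodium phosphate buffer, pH 7.0, with 1.27 mM threo-DL(+)-isocitrate, 3.75 mM MgCl2 and 4.1 mM phenylhydrazine. Reaction started on substrate addition, with or without inhibitor in DMSO (0.5% final). After 30 min at 37 °C, glyoxylate phenylhydrazone was read at 324 nm. Percent inhibition was taken against an inhibitor-free control, with 3-nitropropionic acid as positive control.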

Assay [13] concerns A549. Description: Cytotoxicity against human A549 cells. It counts as functional, cell-based.
Assay [14] can be described thus: Cytotoxicity against human SKHEP1 cells. It counts as functional, cell-based. The settings on record: SK-HEP1.
The subject of assay [15] is MDA-MB-231. Description: Cytotoxicity against human MDA-MB-231 cells. It counts as functional, cell-based.

Regarding `CO[C@@H](C[C@@H](C)[C@@H](O)/C=C/C=C/CNC(=O)C(C)(C)[C@H](O)/C(C)=C/C=C/C=C/C(C)=C(\C)[N+](=O)[O-])[C@]1(O)[C@@H](C)C(=O)N(C)[C@@]12COC2=O`, the MIC in assay [1], in assay [2], in assay [4], in assay [7], in assay [8] and in assay [10] was over 128 µg/mL in each case. Further, the IC50 in assay [3] is over 100 µM; in assay [5] it was over 100 µM; in assay [9] it was over 100 µM; in [12] (read-out: IC50) it was 40 µM; in assay [13], over 100 µM; in assay [14], over 100 µM. Moreover, in assay [15], the IC50 was over 100 µM. The result in assay [6] and in [11] was inactive.

In assay [12], `O=C(O)CC[N+](=O)[O-]` displayed an IC50 of 4.2 µg/mL.

As for `COC(CC(C)C(O)/C=C/C=C/CNC(=O)C(C)(C)C(O)\C(C)=C/C=C\C=C\C(C)=C(/C)[N+](=O)[O-])C1(O)C(C)C(=O)N(C)C12C(=O)OC2C` (stereo unspecified) [LAJOLLAMYCIN], the MIC in assay [1], in assay [2], in assay [4], in assay [7], in [8] and in [10] was over 128 µg/mL throughout. Also, the IC50 in [3] is over 100 µM; in [5], over 100 µM; in [9], over 100 µM; in assay [12] (read-out: IC50) it was 42 µM; in [13], over 100 µM; in [14] it was over 100 µM. In assay [15], this compound gave an IC50 of over 100 µM. For the same compound, the result in [6] and in [11] was inactive.

For the compound `CO[C@@H](C[C@@H](C)[C@@H](O)/C=C/C=C/CNC(=O)C(C)(C)[C@H](O)\C(C)=C/C=C/C=C/C(C)=C(\C)[N+](=O)[O-])[C@]1(O)[C@@H](C)C(=O)N(C)[C@]12C(=O)O[C@@H]2C`, the MIC in assay [1], in [2], in assay [4], in assay [7], in [8] and in assay [10] was over 128 µg/mL each time. Also, the IC50 in [3] is over 100 µM; in [5], over 100 µM; in assay [9], over 100 µM; in [12] (read-out: IC50), 120 µM; in assay [13] it was over 100 µM; in assay [14] it was over 100 µM. Also, in assay [15], the IC50 was over 100 µM. The result in [6] and in assay [11] was inactive.

Take `CO[C@@H](C[C@@H](C)[C@@H](O)/C=C/C=C/CNC(=O)C(C)(C)[C@H](O)/C(C)=C/C=C/C=C/C(C)=C(\C)[N+](=O)[O-])[C@]1(O)[C@@H](C)C(=O)N(C)[C@]12C(=O)O[C@@H]2C`: the MIC in assay [1], in assay [2], in assay [4], in [7], in [8] and in assay [10] was over 128 µg/mL in each case. In addition, the IC50 in assay [3] is over 100 µM; in assay [5], over 100 µM; in [9] it was over 100 µM; in [12] (read-out: IC50) it was 50 µM; in assay [13] it was over 100 µM; in assay [14] it was over 100 µM. Moreover, the IC50 in assay [15] is over 100 µM. For the same compound, the outcome in assay [6] and in assay [11] was inactive.
